Data from ChEMBL document CHEMBL1629583, “Establishment of in vitro susceptibility testing methodologies and comparative activities of piperacillin in combination with the penem {beta}-lactamase inhibitor BLI-489” (2009).
≈ marks a conversion by molar mass, not a printed value.

Columns and labels:
Assay type in all cases: functional
[1] = system: Streptococcus pneumoniae; test: Antimicrobial activity against penicillin-intermediate Streptococcus pneumoniae clinical isolate after 18 to 22 hrs by broth microdilution method in presence of beta-lactamase inhibitor Tazobactam
Outline: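 Broth microdilution per CLSI in Mueller-Hinton II broth supplemented with 5% lysed horse blood, using serial dilutions of piperacillin-tazobactam. Inoculum was 10^5 CFU/ml. Incubation was 18 to 22 h at 35°C in ambient air. MIC was the lowest concentration with no growth visible to the unaided eye.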

[2] = system: Parvimonas micra; test: Antimicrobial activity against Peptostreptococcus micros clinical isolate after 18 to 22 hrs by broth microdilution method in presence of beta-lactamase inhibitor Tazobactam
[3] = system: Streptococcus pneumoniae; test: Antimicrobial activity against penicillin-resistant Streptococcus pneumoniae clinical isolate after 18 to 22 hrs by broth microdilution method in presence of beta-lactamase inhibitor Tazobactam
Outline: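 CLSI broth microdilution in Mueller-Hinton II broth with 5% lysed horse blood. Antibiotic in serial dilution with the β-lactamase inhibitor held at a constant 4 μg/ml. Inoculum 10^5 CFU/ml. Incubated 18 to 22 h at 35°C in ambient air. MIC is the lowest concentration with no growth visible to the eye.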

[4] = system: Klebsiella pneumoniae; test: Antimicrobial activity against Klebsiella pneumoniae clinical isolate after 18 to 22 hrs by broth microdilution method in presence of beta-lactamase inhibitor BLI-489
Outline: (§1)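 CLSI broth microdilution in Mueller-Hinton II broth. Serial dilutions of piperacillin were tested with BLI-489 held at a constant 4 μg/ml. Inoculum was 10^5 CFU/ml. Plates were incubated 18 to 22 h at 35°C in ambient air. MIC was the lowest concentration giving complete growth inhibition by unaided eye.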

[5] = system: Escherichia coli; test: Antimicrobial activity against AmpC beta-lactamase-producing Escherichia coli clinical isolate after 18 to 22 hrs by broth microdilution method in presence of beta-lactamase inhibitor BLI-489
Outline: (§2)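 CLSI broth microdilution in Mueller-Hinton II broth. Piperacillin serial dilutions were combined with BLI-489 held constant at 4 μg/ml. Inoculum was 10^5 CFU/ml. Plates were incubated 18 to 22 h at 35°C in ambient air. MIC was the lowest concentration completely inhibiting growth seen by the unaided eye. Piperacillin-tazobactam interpretive criteria were applied.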

[6] = system: Providencia rettgeri; test: Antimicrobial activity against Providencia rettgeri clinical isolate after 18 to 22 hrs by broth microdilution method in presence of beta-lactamase inhibitor BLI-489; outline: as §1
[7] = system: Klebsiella aerogenes; test: Antimicrobial activity against AmpC beta-lactamase-producing Enterobacter aerogenes clinical isolate after 18 to 22 hrs by broth microdilution method in presence of beta-lactamase inhibitor BLI-489; outline: as §2
[8] = system: Klebsiella pneumoniae; test: Antimicrobial activity against class A extended spectrum beta-lactamase- producing Klebsiella pneumoniae clinical isolate after 18 to 22 hrs by broth microdilution method in presence of beta-lactamase inhibitor Tazobactam
Outline: (§3)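 CLSI broth microdilution of piperacillin-tazobactam in Mueller-Hinton II broth with serial dilutions. Inoculum was 10^5 CFU/ml. Incubation was 18 to 22 h at 35°C in ambient air. MIC was read as the lowest concentration giving complete inhibition of growth visible to the unaided eye.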

[9] = system: Streptococcus agalactiae; test: Antimicrobial activity against Streptococcus agalactiae clinical isolate after 18 to 22 hrs by broth microdilution method in presence of beta-lactamase inhibitor Tazobactam
Outline: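 Streptococcal isolates were tested with piperacillin-tazobactam by CLSI broth microdilution in Mueller-Hinton II broth supplemented with 5% lysed horse blood. Inoculum was 10^5 CFU/ml, incubated 18 to 22 h at 35°C in ambient air. Visual endpoint: lowest concentration with complete inhibition.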

[10] = system: Escherichia coli; test: Antimicrobial activity against class A extended spectrum beta-lactamase- producing Escherichia coli clinical isolate after 18 to 22 hrs by broth microdilution method in presence of beta-lactamase inhibitor BLI-489
Outline: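 Piperacillin serially diluted with BLI-489 held at a constant 4 μg/ml, by CLSI broth microdilution in Mueller-Hinton II broth. Inoculum was 10^5 CFU/ml. Plates were incubated 18 to 22 h at 35°C in ambient air. MIC was the lowest concentration completely inhibiting growth seen by the unaided eye.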

[11] = system: Escherichia coli; test: Antimicrobial activity against class A extended spectrum beta-lactamase- producing Escherichia coli clinical isolate after 18 to 22 hrs by broth microdilution method in presence of beta-lactamase inhibitor Tazobactam; outline: as §3
[12] = system: Enterococcus casseliflavus; test: Antimicrobial activity against Enterococcus casseliflavus clinical isolate after 18 to 22 hrs by broth microdilution method in presence of beta-lactamase inhibitor BLI-489; outline: as §2
[13] = system: Acinetobacter junii; test: Antimicrobial activity against Acinetobacter junii clinical isolate after 18 to 22 hrs by broth microdilution method in presence of beta-lactamase inhibitor BLI-489; outline: as §2
[14] = system: Parvimonas micra; test: Antimicrobial activity against Peptostreptococcus micros clinical isolate after 18 to 22 hrs by broth microdilution method
[15] = system: Clostridium perfringens; test: Antimicrobial activity against Clostridium perfringens clinical isolate after 18 to 22 hrs by broth microdilution method
[16] = system: Haemophilus parainfluenzae; test: Antimicrobial activity against Haemophilus parainfluenzae clinical isolate after 18 to 22 hrs by broth microdilution method in presence of beta-lactamase inhibitor Tazobactam
Outline: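 […] was used for CLSI broth microdilution with piperacillin-tazobactam. Inoculum was 10^5 CFU/ml, incubated 18 to 22 h at 35°C in ambient air. MIC was the lowest concentration with no growth visible to the unaided eye.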

[17] = system: Citrobacter freundii; test: Antimicrobial activity against Citrobacter freundii clinical isolate after 18 to 22 hrs by broth microdilution method in presence of beta-lactamase inhibitor BLI-489; outline: as §2
[18] = system: Serratia marcescens; test: Antimicrobial activity against AmpC beta-lactamase-producing Serratia marcescens clinical isolate after 18 to 22 hrs by broth microdilution method in presence of beta-lactamase inhibitor Tazobactam
Outline: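 Piperacillin-tazobactam was tested on recent clinical isolates by CLSI broth microdilution in Mueller-Hinton II broth, with tazobactam at constant 4 μg/ml. Wells held 10^5 CFU/ml and were incubated 18 to 22 h at 35°C in ambient air. MIC was the lowest concentration with no growth visible to the unaided eye.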

[19] = system: Clostridium perfringens; test: Antimicrobial activity against Clostridium perfringens clinical isolate after 18 to 22 hrs by broth microdilution method in presence of beta-lactamase inhibitor Tazobactam
[20] = system: Moraxella catarrhalis; test: Antimicrobial activity against Moraxella catarrhalis clinical isolate after 18 to 22 hrs by broth microdilution method in presence of beta-lactamase inhibitor BLI-489; outline: as §1

Question: What does the source list for `CCN1CCN(C(=O)N[C@@H](C(=O)N[C@@H]2C(=O)N3[C@@H]2SC(C)(C)[C@@H]3C(=O)O)c2ccccc2)C(=O)C1=O` [PIPERACILLIN]?
Answer: MIC50 [1]: 0.5 mg/L; MIC90 [1]: 1 mg/L; MIC50 [2]: 0.03 mg/L; MIC90 [2]: 0.25 mg/L; MIC50 [3]: 2 mg/L; MIC90 [3]: 4 mg/L; MIC50 [4]: 2 mg/L; MIC90 [4]: 8 mg/L; MIC50 [5]: 2 mg/L; MIC90 [5]: 16 mg/L; MIC50 [6]: 1 mg/L; MIC90 [6]: 8 mg/L; MIC50 [7]: 2 mg/L; MIC90 [7]: 8 mg/L; MIC50 [8]: 32 mg/L; MIC90 [8]: > 128 mg/L; MIC50 [9]: 0.12 mg/L; MIC90 [9]: 0.25 mg/L; MIC50 [10]: 64 mg/L; MIC90 [10]: 128 mg/L; MIC50 [11]: 16 mg/L; MIC90 [11]: 32 mg/L; MIC50 [12]: 2 mg/L; MIC90 [12]: 8 mg/L; MIC50 [13]: 4 mg/L; MIC90 [13]: 16 mg/L; MIC50 [14]: 0.12 mg/L (≈ 0.232 µM); MIC90 [14]: 0.25 mg/L (≈ 0.483 µM); MIC50 [15]: 0.06 mg/L (≈ 0.116 µM); MIC90 [15]: 0.25 mg/L (≈ 0.483 µM); MIC50 [16]: 0.06 mg/L; MIC90 [16]: 0.25 mg/L; MIC50 [17]: 2 mg/L; MIC90 [17]: 16 mg/L; MIC50 [18]: 8 mg/L; MIC90 [18]: 16 mg/L; MIC [19]: ≤ 0.015 mg/L; MIC50 [19]: ≤ 0.015 mg/L; MIC90 [19]: 0.03 mg/L; MIC [20]: ≤ 0.004 mg/L; MIC50 [20]: ≤ 0.004 mg/L; MIC90 [20]: 0.015 mg/L
